Measured values: ChEMBL document CHEMBL3994572, “Antiviral Triterpenes from the Twigs and Leaves of Lyonia ovalifolia” (J Nat Prod, 2016)

Columns and labels:
Human alphaherpesvirus 1 = assay: Antiviral activity against Herpes simplex virus-1 F VR 733 infected in African green monkey Vero cells assessed as inhibition of virus-induced cytopathic effect; format: functional; conditions: Human alphaherpesvirus 1, Strain F ATCC VR 733, Vero
Procedure, shortened: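 Vero cells (2.5 × 10^4/well) were seeded for 24 h, then the medium was removed. Cells were infected with HSV-1 at 100 TCID50 for 2 h, then given graded compound concentrations. Incubation continued until control CPE reached 4+. Runs were in triplicate, repeated at least three times. IC50 is the minimal concentration inhibiting 50% of CPE, by Reed and Muench.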

[1] = Cytotoxicity against African green monkey Vero cells assessed as growth inhibition after 48 hrs; format: cell-based; conditions: chlorocebus sabaeus, read-out: TC50
Procedure, shortened: (§1)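 Vero or MDCK cells (2.5 × 10^4/well) were seeded for 24 h, then exposed to graded compound concentrations. After 48 h at 37 °C and 5% CO2, cytotoxicity was scored by CPE. TC50 was calculated by Reed and Muench analysis.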

[2] = Selectivity index, ratio of TC50 for African green monkey Vero cells to IC50 for Herpes simplex virus-1 F VR 733 infected in African green monkey Vero cells; format: toxicity; conditions: read-out: Selectivity Index
Procedure, shortened: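 Vero cells (2.5 × 10^4/well) seeded 24 h, medium removed, infected with HSV-1 at 100 TCID50 for 2 h, then graded compound concentrations added until control CPE reached 4+. IC50 = minimal concentration inhibiting 50% CPE (Reed and Muench); triplicate, at least three separate experiments. […] SI = TC50/IC50.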

Influenza A virus = assay: Antiviral activity against Influenza A virus A/95-359 infected in MDCK cells assessed as inhibition of virus-induced cytopathic effect; format: functional, cell-based; conditions: A/95-359, MDCK
Procedure, shortened: (§2)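 MDCK cells (2.5 × 10^4/well) seeded 24 h, PBS-washed, infected with influenza A/95-359 at 100 TCID50 for 2 h, then exposed to graded compound concentrations until control CPE reached 4+. IC50 = minimal concentration inhibiting 50% of CPE (Reed and Muench); triplicate, at least three separate experiments. […] SI = TC50/IC50.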

[3] = Cytotoxicity against MDCK cells assessed as growth inhibition after 48 hrs; format: cell-based, Canis lupus familiaris; conditions: dog, read-out: TC50; procedure, shortened: as §1
[4] = Selectivity index, ratio of TC50 for MDCK cells to IC50 for Influenza A virus (A/95-359) infected in MDCK cells; format: toxicity, cell-based; conditions: dog, read-out: Selectivity Index; procedure, shortened: as §2
Coxsackievirus B3 = assay: Antiviral activity against Coxsackievirus B3 infected in African green monkey Vero cells assessed as inhibition of virus-induced cytopathic effect; format: functional; conditions: Enterovirus B
Procedure, shortened: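 Vero monolayers were infected with Cox B3 at 100 TCID50 and allowed 2 h adsorption at 37 °C. They were then washed with PBS and kept at 37 °C in MEM with 2% FBS, with or without graded concentrations of test compounds. Read-out was CPE.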

[5] = Selectivity index, ratio of TC50 for African green monkey Vero cells to IC50 for Coxsackievirus B3 infected in African green monkey Vero cells; format: toxicity; conditions: read-out: Selectivity Index
Procedure, shortened: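 Vero monolayers infected with 100 TCID50 Coxsackie B3 virus, 2 h adsorption at 37 °C, PBS-washed, then held in MEM plus 2% FBS at 37 °C with graded compound concentrations. […] SI = TC50/IC50.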

| Compound | IC50 (Human alphaherpesvirus 1) [µM] | CC50 at 48 h [1] [µM] | selectivity ratio [2] | IC50 (Influenza A virus) [µM] | CC50 at 48 h [3] [µM] | selectivity ratio [4] | IC50 (Coxsackievirus B3) [µM] | selectivity ratio [5] |
| --- | --- | --- | --- | --- | --- | --- | --- | --- |
| C[C@H](CCC(=O)C(C)(C)O)[C@H]1CC[C@@]2(C(=O)O)[C@@H]3CCC4=C(CC[C@@H](O)C4(C)C)C[C@H]3CC[C@]12C | 3.7 | 16 | 4.3 | 2.1 | 6.4 | 3 | 2.1 | 7.6 |
| C[C@H](CC[C@H](O)C(C)(C)O)[C@H]1CC[C@@]2(C(=O)O)C3=C(CC[C@]12C)[C@@]1(C)CC[C@@H](O)C(C)(C)[C@@H]1CC3 | 2.1 | 16 to 19.3 | 7.6 | 3.7 | 16 | 4.3 | 4.8 | 4 |
| CC(=O)OC[C@H]1O[C@@H](O[C@@H]2CC[C@]3(C)C4=C(CC[C@H]3C2(C)C)[C@]2(C(=O)O)CC[C@H]([C@H](C)CC[C@H](O)C(C)(C)O)[C@@]2(C)CC4)[C@H](O)[C@@H](O)[C@@H]1O | 6.4 | 19.3 | 3 | 11.1 | 19.3 | 1.7 | 11.1 | 1.7 |
